Results taken from ChEMBL document CHEMBL4118078, “Developing pyridazine-3-carboxamides to be CB2 agonists: The design, synthesis, structure-activity relationships and docking studies” (Eur J Med Chem, 2017).

Key:
[1] = target: T1, Cannabinoid receptor 1 (Homo sapiens, UniProt P21554); assay: Agonist activity at CB1 receptor (unknown origin) expressed in CHO cells assessed as induction of calcium mobilization at 10 uM by fluo-4 AM dye-based fluorescence assay relative to CP55940; format: functional, cell-based
T1 sequence (P21554 whole entry): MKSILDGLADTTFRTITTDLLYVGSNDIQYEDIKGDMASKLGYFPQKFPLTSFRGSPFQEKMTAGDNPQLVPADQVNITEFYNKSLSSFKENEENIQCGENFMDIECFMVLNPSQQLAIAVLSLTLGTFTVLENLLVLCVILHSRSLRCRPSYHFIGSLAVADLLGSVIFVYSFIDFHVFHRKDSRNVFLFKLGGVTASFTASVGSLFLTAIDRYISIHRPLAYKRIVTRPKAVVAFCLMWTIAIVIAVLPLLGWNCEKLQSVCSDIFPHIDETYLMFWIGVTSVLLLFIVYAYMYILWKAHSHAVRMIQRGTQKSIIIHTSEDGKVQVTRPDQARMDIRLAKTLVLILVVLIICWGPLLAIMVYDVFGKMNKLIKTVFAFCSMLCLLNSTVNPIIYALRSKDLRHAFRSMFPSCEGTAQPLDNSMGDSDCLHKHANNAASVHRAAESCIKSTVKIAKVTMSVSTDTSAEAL

[2] = target: T2, Cannabinoid receptor 2 (Homo sapiens, UniProt P34972); assay: Agonist activity at CB2 receptor (unknown origin) expressed in CHO cells assessed as induction of calcium mobilization at 10 uM by fluo-4 AM dye-based fluorescence assay relative to CP55940; format: functional, cell-based
T2 sequence (P34972 whole entry): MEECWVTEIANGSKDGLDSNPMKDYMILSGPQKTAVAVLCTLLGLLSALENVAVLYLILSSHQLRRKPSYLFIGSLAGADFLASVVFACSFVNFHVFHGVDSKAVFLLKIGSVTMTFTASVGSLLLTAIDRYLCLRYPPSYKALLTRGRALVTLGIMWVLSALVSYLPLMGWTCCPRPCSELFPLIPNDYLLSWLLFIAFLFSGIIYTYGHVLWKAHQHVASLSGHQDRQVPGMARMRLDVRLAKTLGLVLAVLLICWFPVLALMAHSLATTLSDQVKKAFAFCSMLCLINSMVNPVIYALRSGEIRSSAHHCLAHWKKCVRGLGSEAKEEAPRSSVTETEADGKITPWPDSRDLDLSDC

[3] = target: T2, Cannabinoid receptor 2; assay: Agonist activity at CB2 receptor (unknown origin) expressed in CHO cells assessed as induction of calcium mobilization by fluo-4 AM dye-based fluorescence assay; format: functional, cell-based
[4] = target: T2, Cannabinoid receptor 2; assay: Agonist activity at CB2 receptor (unknown origin) expressed in CHO cells assessed as induction of calcium mobilization by fluo-4 AM dye-based fluorescence assay relative to CP55940; format: functional, cell-based
How it was run: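 Cell-based calcium mobilization, agonist mode, with CP55940 as positive control. Compounds giving more than 50% activation in a single-concentration 10 µM primary screen were run in dose-response to derive EC50.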

[5] = species on record: Homo sapiens; assay: Selectivity index, ratio of EC50 for CB1 receptor (unknown origin) to EC50 for CB2 receptor (unknown origin)
[6] = target: T1, Cannabinoid receptor 1; assay: Agonist activity at CB1 receptor (unknown origin) expressed in CHO cells assessed as induction of calcium mobilization by fluo-4 AM dye-based fluorescence assay; format: functional, cell-based
[7] = target: T2, Cannabinoid receptor 2; assay: Antagonist activity at CB2 receptor (unknown origin) expressed in CHO cells assessed as inhibition of CP55940-induced calcium mobilization at 10 uM preincubated for 10 mins followed by CP55940-induction by fluo-4 AM dye-based fluorescence assay relative to SR141716A; format: functional, cell-based
How it was run: (§1)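 Cell-based calcium mobilization, antagonist mode, single-concentration screen at 10 µM against CB1 and CB2. SR141716A served as the antagonist-mode positive control.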

[8] = target: T1, Cannabinoid receptor 1; assay: Antagonist activity at CB1 receptor (unknown origin) expressed in CHO cells assessed as inhibition of CP55940-induced calcium mobilization at 10 uM preincubated for 10 mins followed by CP55940-induction by fluo-4 AM dye-based fluorescence assay relative to SR141716A; format: functional, cell-based; how it was run: as §1
[9] = target: T2, Cannabinoid receptor 2; assay: Potency index, ratio of GW842166X EC50 to test compound EC50 for agonist activity at CB2 receptor (unknown origin); format: functional
[10] = target: T2, Cannabinoid receptor 2; assay: Potency index, ratio of CP55940 EC50 to test compound EC50 for agonist activity at CB2 receptor (unknown origin); format: functional

Compound | Activity [1] | Activity [2] | EC50 [3] | Emax [4] | Ratio EC50 [5] | EC50 [6] | inhibition [7] | inhibition [8] | Ratio EC50 [9] | Ratio EC50 [10]
CCCCNc1cc(C(C)C)c(C(=O)NC23CC4CC(CC(C4)C2)C3)nn1 | 10.7% | 64% | 0.159 µM | 76% | > 63 | 10 µM |  |  |  | 
O=C(NC1CCCCC1)c1ccc(N2CCOCC2)nn1 | -3.69% | 17.7% | > 10 µM |  |  | > 10 µM | 16.3% |  |  | 
CC(C)c1cc(NCCO)nnc1C(=O)NC1C2CC3CC(C2)CC1C3 (stereo not given) | 17.4% | 137% | 0.00496 µM | 94% | > 2020 | > 10 µM |  | -8.39% |  | 
CC(C)c1cc(N2CCOCC2)nnc1C(=O)NC12CC3CC(CC(C3)C1)C2 | 3.8% | 117% | 0.396 µM | 93% | > 25 | > 10 µM |  | 16.9% |  | 
CC(C)c1cc(N2CCOCC2)nnc1C(=O)NC1CCCCC1 | 6.25% | 87.2% | 0.594 µM | 91% | > 17 | > 10 µM |  | -9.42% |  | 
CC(C)c1cc(NC2CCCC2)nnc1C(=O)NC1C2CC3CC(C2)CC1C3 (stereo not given) | 23.2% | 141% | 0.0057 µM | 107% | > 1750 | > 10 µM |  | 38.2% |  | 
CC(C)c1cc(C(=O)NC2C3CC4CC(C3)CC2C4)nnc1N1CCOCC1 (stereo not given) | -0.267% | 107% | 0.403 µM | 105% | > 25 | > 10 µM |  | 1.8% |  | 
CC(C)c1cc(Nc2cccc(Cl)c2)nnc1C(=O)NC1C2CC3CC(C2)CC1C3 (stereo not given) | -6.45% | 48% | 6.7 µM | 77% | > 1 | > 10 µM | 44.3% |  |  | 
CC(C)c1cc(NC2CCCC2)nnc1C(=O)NC12CC3CC(CC(C3)C1)C2 | 19.5% | 95.5% | 0.301 µM | 80% | > 33 | > 10 µM |  | 44.5% |  | 
CC(C)c1cc(C(=O)NC2C3CC4CC(C3)CC2C4)nnc1N1CCCCC1 (stereo not given) | -1.23% | 63% | 3.45 µM | 106% | > 3 | > 10 µM |  | -3.84% |  | 
CCC(CC)Nc1nnc(C(=O)NC2C3CC4CC(C3)CC2C4)cc1C(C)C (stereo not given) | -5.62% | 25% | > 10 µM |  |  | > 10 µM | 0.214% | 4.48% |  | 
CCCCNc1cc(C(C)C)c(C(=O)NC2C3CC4CC(C3)CC2C4)nn1 (stereo not given) | 13.7% | 91.4% | 0.0494 µM | 108% | > 203 | > 10 µM |  |  |  | 
CC(C)c1cc(C(=O)NC23CC4CC(CC(C4)C2)C3)nnc1N1CCOCC1 | -2.98% | 101% | 0.349 µM | 125% | > 29 | > 10 µM |  |  |  | 
CC(C)c1cc(NC(C)C(C)C)nnc1C(=O)NC1C2CC3CC(C2)CC1C3 (stereo not given) | 10.7% | 82% | 2.94 µM | 77% | > 3 | > 10 µM |  | 7.68% |  | 
CC(C)c1cc(C(=O)NC2CCCCC2)nnc1N1CCOCC1 | -4.03% | 107% | 0.97 µM | 99% | > 10 | > 10 µM |  | -8.12% |  | 
CC(C)c1cc(C(=O)NC2C3CC4CC(C3)CC2C4)nnc1NC1CCCC1 (stereo not given) | 6.55% | 122% | 0.0344 µM | 114% | > 291 | > 10 µM |  | 24.1% | > 10 | 
CC(C)c1cc(NCCO)nnc1C(=O)NC12CC3CC(CC(C3)C1)C2 | 13.4% | 125% | 0.0426 µM | 114% | > 235 | > 10 µM |  |  |  | 

Compound | Activity [1] | Activity [2] | EC50 [3] | Emax [4] | Ratio EC50 [5] | EC50 [6] | inhibition [7] | inhibition [8] | Ratio EC50 [9] | Ratio EC50 [10]
CC(C)c1cc(N2CCOCC2)nnc1C(=O)NC1C2CC3CC(C2)CC1C3 (stereo not given) | 26.1% | 126% | 0.00367 µM | 91% | > 2730 | > 10 µM |  |  | 94 | 8
CC(C)c1cc(NC2CCCC2)nnc1C(=O)NC1CCCCC1 | 9.48% | 87.5% | 0.338 µM | 78% | > 30 | > 10 µM |  |  |  | 
CC(C)c1cc(N2CCCCC2)nnc1C(=O)NC1C2CC3CC(C2)CC1C3 (stereo not given) | 16% | 114% | 0.0181 µM | 140% | > 553 | > 10 µM |  | 44.1% |  | 
O=C(NC1C2CC3CC(C2)CC1C3)c1ccc(N2CCOCC2)nn1 (stereo not given) | 3.24% | 63.2% | 8.42 µM | 79% | > 1 | > 10 µM |  | 17.7% |  | 
O=C(NC12CC3CC(CC(C3)C1)C2)c1ccc(N2CCOCC2)nn1 | -4.49% | 33.7% | > 10 µM |  |  | > 10 µM | 25.8% |  |  | 
CC(C)c1cc(C(=O)NC2C3CC4CC(C3)CC2C4)nnc1NCCO (stereo not given) | -0.906% | 124% | 0.0999 µM | 127% | > 100 | > 10 µM |  | 1.87% |  | 
CC(C)c1cc(N2CCN(C)CC2)nnc1C(=O)NC1C2CC3CC(C2)CC1C3 (stereo not given) | 16.7% | 3.06% | > 10 µM |  |  | > 10 µM | 10.1% | 37.3% |  | 
CC(C)c1cc(NC2CC2)nnc1C(=O)NC1C2CC3CC(C2)CC1C3 (stereo not given) | 7.48% | 119% | 0.0171 µM | 117% | > 584 | > 10 µM |  |  |  | 
CCCCNc1cc(C(C)C)c(C(=O)NC2CCCCC2)nn1 | 8.74% | 13.4% | > 10 µM |  |  | > 10 µM | 50.6% | 47.9% |  | 
CC(C)c1cc(NCC2CC2)nnc1C(=O)NC1C2CC3CC(C2)CC1C3 (stereo not given) | 31.3% | 125% | 0.0477 µM | 135% | > 210 | > 10 µM |  | 22.1% |  | 
CC(C)c1cc(NCCO)nnc1C(=O)NC1CCCCC1 | 14.8% | 91.1% | 0.842 µM | 81% | > 12 | > 10 µM |  |  |  | 
CC(C)c1cc(C(=O)NC2C3CC4CC(C3)CC2C4)nnc1Nc1cccc(Cl)c1 (stereo not given) | 2.12% | 19.2% | > 10 µM |  |  | > 10 µM | 19.4% | 5.1% |  | 
O=C(NCC1CCOCC1)c1cnc(Nc2ccc(Cl)cc2Cl)nc1C(F)(F)F [GW842166X] | 18.2% | 129% |  |  | > 29 | > 10 µM |  | 11.8% |  | 
CCCCNc1nnc(C(=O)NC2C3CC4CC(C3)CC2C4)cc1C(C)C (stereo not given) | 89.3% | 97.1% | 0.0962 µM | 93% | 27 | 2.61 µM |  |  |  | 
CC(C)c1cc(NC2CCCCC2)nnc1C(=O)NC1C2CC3CC(C2)CC1C3 (stereo not given) | -0.238% | 119% | 0.398 µM | 81% | > 25 | > 10 µM |  |  |  | 
CC(C)c1cc(C(=O)NC2C3CC4CC(C3)CC2C4)nnc1NC1CCCCC1 (stereo not given) | 2.64% | 106% | 0.199 µM | 91% | > 50 | > 10 µM |  | 39.3% |  | 
CC(C)c1cc(C(=O)NC2C3CC4CC(C3)CC2C4)nnc1NCC1CC1 (stereo not given) | 39.3% | 113% | 0.167 µM | 109% | 36 | 6.05 µM |  |  |  | 
